Measurements taken from ChEMBL document CHEMBL1132424, “Design, synthesis, and evaluation of a novel sequence-selective epoxide-containing DNA cross-linking agent based on the pyrrolo[2, 1-c][1,4]benzodiazepine system” (J Med Chem, 1999).

Key:
Nucleic Acid [1] = assay: Effect on thermal denaturation temperature of CT-DNA after incubation for 18 hours with the compound; format: functional; conditions: Bos taurus
In short: (§1)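 Calf thymus duplex DNA (100 µM in phosphate) with PBD at 20 µM (1:5 PBD/DNA ratio), added from concentrated MeOH solution. Buffer was 10 mM sodium phosphate, 1 mM Na2EDTA, pH 7.00. Incubated at 37 °C for the stated time, then A260 read while heating 40-98 °C at 1 °C/min. Tm taken from d(A260)/dT maxima, MeOH-corrected. ΔTm = Tm(DNA+PBD) − Tm(DNA alone). Mean of three determinations.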

Nucleic Acid [2] = assay: Effect on thermal denaturation temperature of CT-DNA after incubation for 4 hours with the compound; format: functional; conditions: Bos taurus; in short: as §1
Nucleic Acid [3] = assay: Effect on thermal denaturation temperature of CT-DNA after incubation for 0 hours with the compound; format: functional; conditions: Bos taurus; in short: as §1
[4] = In vitro cytotoxicity against. ovarian carcinoma cell line CH1cisR (cisplatin resistant counter part of CH1).; format: functional, cell-based, Homo sapiens
In short: (§2)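 Cells seeded and left to attach overnight, then exposed in quadruplicate wells to compound (20 mM DMSO stock diluted in growth medium) at final 100 µM to 2.5 nM for 96 h at 37 °C. Cells fixed with 10% trichloroacetic acid, stained with 0.4% sulforhodamine B, absorbance read at 540 nm. IC50 from concentration versus percent absorbance of untreated wells.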

CH1 = assay: In vitro cytotoxicity against ovarian carcinoma cell line CH1.; format: functional, cell-based, Homo sapiens; in short: as §2
A2780 [5] = assay: In vitro cytotoxicity against. ovarian carcinoma cell line A2780.; format: functional, cell-based, Homo sapiens; in short: as §2
Nucleic Acid [6] = assay: Effect on thermal denaturation temperature of CT-DNA after incubation for 36 hours with the compound; format: functional; conditions: Bos taurus; in short: as §1
A2780 [7] = assay: In vitro cytotoxicity against. ovarian carcinoma cell line A2780cisR (cisplatin resistant counter part of A2780).; format: functional, cell-based, Homo sapiens; in short: as §2
SK-OV-3 = assay: In vitro cytotoxicity against. ovarian carcinoma cell line SKOV-3.; format: functional, cell-based, Homo sapiens; in short: as §2

| Compound | ΔTm (Nucleic Acid [1]) [°C] | ΔTm (Nucleic Acid [2]) [°C] | ΔTm (Nucleic Acid [3]) [°C] | IC50 ([4]; Homo sapiens, CH1cisR) [nM] | IC50 (CH1; Homo sapiens, CH1) [nM] | IC50 (A2780 [5]; Homo sapiens, A2780) [nM] | ΔTm (Nucleic Acid [6]) [°C] | IC50 (A2780 [7]; Homo sapiens, A2780) [nM] | IC50 (SK-OV-3; Homo sapiens, SK-OV-3) [nM] | IC50 ([4]; ch1cisr) [nM] | IC50 (CH1; ch1) [nM] | IC50 (A2780 [5]; a2780) [nM] | IC50 (A2780 [7]; a2780) [nM] | IC50 (SK-OV-3; sk-ov-3) [nM] |
| --- | --- | --- | --- | --- | --- | --- | --- | --- | --- | --- | --- | --- | --- | --- |
| COc1cc2c(cc1OCC1CO1)N=C[C@@H]1CCCN1C2=O (some centres undefined) | 1.3 | 0.8 | 0.5 | 47 | 59 | 45 | 1.5 | 200 | 1300 | – | – | – | – | – |
| COc1cc2c(cc1OCCCOc1cc3c(cc1OC)C(=O)N1CCC[C@H]1C=N3)N=C[C@@H]1CCCN1C2=O [DSB-120] | 15.1 | 13.1 | 10.2 | 22 | 33 | 7.2 | – | 210 | 740 | – | – | – | – | – |
| C=CCOc1cc2c(cc1OC)C(=O)N1CCC[C@H]1C=N2 | 0.8 | 0.7 | 0.4 | 135 | 160 | 1050 | – | 1650 | 3300 | – | – | – | – | – |
| CISPLATIN | – | – | – | – | – | – | – | – | – | 170 | 29 | 160 | 6100 | 4200 |
| COc1cc2c(cc1O)N=C[C@@H]1CCCN1C2=O | 0.7 | 0.5 | 0.3 | – | – | – | 0.7 | – | – | – | – | – | – | – |
